One test relates to MCF-7. Kind of test: Cytotoxicity assay. It is filed as cell-based, human. The following applies: read-out: IC50 (50% inhibitory concentration), MCF-7. The method, boiled down:
(§1)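 HepG2 cells (DMEM) or MCF-7 cells (RPMI-1640), each with 10% FBS, at 37 °C and 5% CO2. Cells were trypsinised, counted by trypan blue and seeded at 2.5 × 10^3 cells/well overnight. Test compound at 100, 50, 25, 12.5, 6.25 and 0 μM in 1% FBS medium, quadruplicate, 48 h. Adherent cells stained with 0.02% crystal violet, washed with water, dye dissolved in 1% SDS, A595. IC50 by linear regression of concentration against inhibition rate.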

The subject of another test is HEPG2. In words: Cytotoxicity assay. The settings on record: read-out: IC50 (50% inhibitory concentration), HEPG2. It is filed as cell-based, human. The method, boiled down: as §1
Another test concerns MDA-MB-231. Kind of test: Cytotoxicity assay. It is filed as cell-based. The following applies: read-out: IC50 (50% inhibitory concentration), MDA-MB-231; human breast cancer, 48 hours, 1% FBS, mean ± SD. The gist of the method: (§2)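 Cells grown at 37 °C, 5% CO2 with 10% FBS (HepG2.2.15 in DMEM; MDA-MB-231 in DMEM/F12 1:1) and trypsinised and trypan blue-counted 24 h before. Seeded at 2.5 × 10^3 per well overnight, then exposed in quadruplicate to 100–6.25 μM plus 0 μM in 1% FBS medium for 48 h. Crystal violet stain, water wash, SDS solubilisation, A595. IC50 from linear regression of concentration against inhibition rate.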

The subject of a further test is HEPG2.2.15. Kind of test: Cytotoxicity assay. The format is cell-based. The settings on record: read-out: IC50 (50% inhibitory concentration), HEPG2.2.15; human hepatocellular carcinoma, HBV transformed, 48 hours, 1% FBS, mean ± SD. The method, boiled down:
as §2

A further test deals with SARS-CoV-2 3CL protease (Severe acute respiratory syndrome coronavirus 2, UniProt P0DTD1). Kind of test: In vitro inhibitory activity assay of 3CL protease. The format is biochemical. The following applies: read-out: inhibitory activity against 3CL protease.
[1] abbreviates: human breast cancer, 48 hours, 1% FBS, mean ± SD.
[2] abbreviates: human hepatocellular carcinoma, 48 hours, 1% FBS, mean ± SD.

Read-outs that look alike come from different tables or passages of the source.

As for `O=c1c2ccccc2nc(S)n1Cc1cccnc1` [compound 5, 2-Mercapto-3-(pyridin-3-ylmethyl)quinazolin-4(3H)-one], the IC50 was > 100 µM with MCF-7 (Homo sapiens, MCF7, 48 h) and > 100 µM in the test with HEPG2 (Homo sapiens, HepG2, 48 h).
With `O=C(Cn1cnc2ccccc2c1=O)Nc1nccs1` [4i, 2-(4-Oxoquinazolin-3(4H)-yl)-N-(thiazol-2-yl)acetamide], the IC50 with MCF-7 (Homo sapiens, MCF7, 48 h) was > 100 µM; in the test on HEPG2 (Homo sapiens, HepG2, 48 h) it was 47.7 ± 16.2 µM.
On the same counts, the results for `Cc1ccc(NC(=O)Cn2cnc3ccccc3c2=O)c(O)c1` [4d, N-(2-Hydroxy-4-methylphenyl)-2-(4-oxoquinazolin-3(4H)-yl)acetamide] are > 100 µM and > 100 µM.
For the molecule `O=C(Cn1cnc2ccccc2c1=O)NCc1cccnc1` [4h, 2-(4-Oxoquinazolin-3(4H)-yl)-N-(pyridin-3-ylmethyl)acetamide], the IC50 in the test on MCF-7 (Homo sapiens, MCF7, 48 h) turned out to be 58.2 ± 8.04 µM; with HEPG2 (Homo sapiens, HepG2, 48 h), 51.4 ± 10.2 µM.
On to “3-(((1H-Benzo[d]imidazole-2-yl)methyl)thio)-2-(pyridin-3-ylmethyl)isoquinolin-1(2H)-one [9a]”, for which the IC50 in the test with MCF-7 (setting [1]), in the test with MDA-MB-231, in the test with HEPG2 (setting [2]) and in the test on HEPG2.2.15 was > 100 µM throughout.
In the case of `O=C(Cn1cnc2ccccc2c1=O)Nc1ccc(O)cc1[N+](=O)[O-]` [4a, N-(4-Hydroxy-2-nitrophenyl)-2-(4-oxoquinazolin-3(4H)-yl)acetamide], the IC50 in the test on MCF-7 (Homo sapiens, MCF7, 48 h) was > 100 µM; in the test with HEPG2 (Homo sapiens, HepG2, 48 h), > 100 µM. Also, the inhibition at 50 µM at SARS-CoV-2 3CL protease is > 50%.
For `COc1ccc(NC(=O)Cn2cnc3ccccc3c2=O)c(N)c1` [4g, N-(2-Amino-4-methoxyphenyl)-2-(4-oxoquinazolin-3(4H)-yl)acetamide], the IC50 is > 100 µM in the test on MCF-7 (Homo sapiens, MCF7, 48 h) and > 100 µM in the test on HEPG2 (Homo sapiens, HepG2, 48 h).
With `O=C(Cn1cnc2ccccc2c1=O)Nc1ccccc1O` [4e, N-(2-Hydroxyphenyl)-2-(4-oxoquinazolin-3(4H)-yl)acetamide], the IC50 with MCF-7 (Homo sapiens, MCF7, 48 h) is > 100 µM; with HEPG2 (Homo sapiens, HepG2, 48 h) it was 54.9 ± 15.2 µM.
Regarding `COc1ccc(NC(=O)Cn2cnc3ccccc3c2=O)c([N+](=O)[O-])c1` [4c, N-(4-methoxy-2-nitrophenyl)-2-(4-oxoquinazolin-3(4H)-yl)acetamide], the IC50 with MCF-7 (Homo sapiens, MCF7, 48 h) was > 100 µM; in the test on HEPG2 (Homo sapiens, HepG2, 48 h), > 100 µM. Moreover, the inhibition at 50 µM at SARS-CoV-2 3CL protease is > 50%.
Regarding “3-(((1-(2-Hydroxyethyl)-5-nitro-1H-benzo[d]imidazole-2-yl)methyl)thio)-2-(pyridin-3-ylmethyl)isoquinolin-1(2H)-one [9c]”, the IC50 in the test on MCF-7 (setting [1]), in the test with MDA-MB-231, in the test with HEPG2 (setting [2]) and with HEPG2.2.15 was > 100 µM each time.
As to `O=C(Cn1cnc2ccccc2c1=O)Nc1cc(Cl)ccc1O` [4b, N-(5-Chloro-2-hydroxyphenyl)-2-(4-oxoquinazolin-3(4H)-yl)acetamide], the IC50 with MCF-7 (Homo sapiens, MCF7, 48 h) is > 100 µM; in the test on HEPG2 (Homo sapiens, HepG2, 48 h), > 100 µM.
Take `O=C(Cn1cnc2ccccc2c1=O)Nc1ncccc1O` [4f, N-(3-Hydroxypyridin-2-yl)-2-(4-oxoquinazolin-3(4H)-yl)acetamide]: the IC50 in the test with MCF-7 (Homo sapiens, MCF7, 48 h) was > 100 µM; in the test with HEPG2 (Homo sapiens, HepG2, 48 h), > 100 µM.

(Values after article PMC11500731 (RSC Advances, 2024).)
